Compound activity deposited in PubChem by The Scripps Research Institute Molecular Screening Center.
Most compounds without a hit are left out; they make up all but 3% or so of the library.
5-HT1A blocker: 5-HT1a (human) receptor antagonism | P08908 | CHO 5-HT1a Ga15 NFAT-bla reporter, antagonist mode | 62,000 compounds, 0.68% hits | inhibition, % at 10 µM | AID 612;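 active = inhibition above the mean of all tested compounds plus 3 SD, cut at about 43% in these data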;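 note: receptor stimulated by 5-CT agonist at 100 nM near EC80; beta-lactamase reporter measured by ratiometric fluorescence of a cleavable substrate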
5HT1a ag: 5-HT1a (human) receptor agonism. P08908. CHO 5-HT1a Ga15 NFAT-bla reporter, FRET ratio; 0% basal, 100% maximal reference agonist. activation, % at 10 µM. 65,000 compounds, 0.56% hits. AID 567;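 active = activation above the screen-wide mean activation plus 3 SD, cut at about 19% in these data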;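 note: 0% = DMSO wells and 100% = 5-CT at EC100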
5HT1E ag: activates the human 5-HT1E serotonin receptor. 65,000 compounds, 0.69% hits. P28566. activation, % at 6 µM. CHO 5-HT1E Ga15 NFAT-bla reporter, FRET; 0% DMSO wells, 100% control agonist wells;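 active = activation above a set limit, the screen-wide mean activation plus 3 SD, cut at about 8.5% in these data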;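 note: 100% = positive control agonist at 1 µM giving full maximal response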
S1P1 ag pot: agonists and agonism potentiators of human S1P1 receptor; P21453; S1P1 CRE-bla cells, forskolin, beta-lactamase FRET, potentiator mode; S1P1 agonist co-added at EC20, 2 nM; 100% = saturating reference agonist, 0% = basal; activation, % at 9.5 µM; 56,000 compounds, 0.57% hits;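 active = activation above a cutoff set at the mean activation of all tested compounds plus 3 SD, cut at about 54% in these data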;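 note: forskolin at 4 µM as EC80 and the EC20 agonist is SEW2871; 100% = SEW2871 at its EC100 plus forskolin at EC80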
Target sequence (P21453 whole entry, looked up): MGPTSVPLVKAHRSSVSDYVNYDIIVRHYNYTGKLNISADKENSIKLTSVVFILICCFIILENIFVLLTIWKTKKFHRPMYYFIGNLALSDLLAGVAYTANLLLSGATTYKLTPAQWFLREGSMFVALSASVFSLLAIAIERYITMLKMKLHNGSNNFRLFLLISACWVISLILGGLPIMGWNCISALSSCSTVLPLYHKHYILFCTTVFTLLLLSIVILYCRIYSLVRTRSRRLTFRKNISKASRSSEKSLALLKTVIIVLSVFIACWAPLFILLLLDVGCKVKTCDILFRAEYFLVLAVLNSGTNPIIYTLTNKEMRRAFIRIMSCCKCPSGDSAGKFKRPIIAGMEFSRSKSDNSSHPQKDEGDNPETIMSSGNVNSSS
HTR1E antagonist: blocks the human 5-HT1E serotonin receptor. P28566. CHO 5-HT1E Ga15 NFAT-bla reporter, FRET, antagonist. inhibition, % at 6 µM. 65,000 compounds, 0.99% hits;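 active = inhibition above a set limit, the mean inhibition across every tested compound plus 3 SD, cut at about 29% in these data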;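 note: signal is the 460 over 535 nm emission ratio of beta-lactamase substrate; 0% = agonist plus DMSO wells and 100% = wells without agonist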
S1P3 agonist: agonists of human S1P3 receptor; activation, % at 4.5 µM; AID 373; 60,000 compounds, 0.1% hits; S1P3 NFAT-BLA reporter cells, agonism, FRET ratio; relative to 1 µM S1P, basal subtracted;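 active = activation above the screen-wide mean plus 3 SD, cut at about 4.5% in these data, passing the limit was not always enough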
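Assay system: CHO cells stably expressing human S1P3, Gα16 and NFAT-β-lactamase reporter. Timing: overnight plating, 4 h compound 37 °C, 2 h substrate RT. Signal: β-lactamase FRET emission ratio 460/535 nm. Measure: percent activation versus median 1 µM S1P response, basal-subtracted, per plate. Repeats: primary screen single test, confirmation screen in triplicate.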
Starred values were filed as active, the others as inactive; / = no result shown.

SMILES	5-HT1A blocker	5HT1a ag	5HT1E ag	S1P1 ag pot	HTR1E antagonist	S1P3 agonist
CN1C(=O)CC(N2CCN(CCN=CC3=C(O)CC(C)(C)CC3=O)CC2)C1=O (stereo unspecified)	55*	-1	0	-12	-4	-1
O=C(Oc1ccc2ccccc2c1)c1ccco1	-11	-2	1	-21	-8	0
Cc1cc(NC(=O)COC(=O)C(Nc2ccc(C(F)(F)F)cc2Cl)C(C)C)no1 (stereo unspecified)	8	-2	-1	12	7	-2
COc1ccc2[nH]c(=O)c3c(c2c1)OC(C)(C)C=C3	60*	-1	0	99	24	-2
O=C(Nc1cccc(S(=O)(=O)C(F)F)c1)c1ccc(S(=O)(=O)N2CCOCC2)cc1	0	2	0	-1	-4	-1
COCCn1nnnc1C(c1ccc(Cl)cc1)N1CCSCC1 (stereo unspecified)	16	0	-1	20	7	-1
O=c1c2cc(N3CCOCC3)ccc2[nH]c(=S)n1CCCN1CCCCC1	-6	0	0	/	16	/
O=S(=O)(Nc1nc(CN2CCOCC2)nc2sc3c(c12)CCCC3)c1cc(F)ccc1F	-2	1	0	0	-9	1
COc1ccccc1-c1nnc(Nc2nc3c(OC)cccc3s2)o1	51*	-5	1	-28	53*	-1
CN1CCN(C(=O)CSc2nc(-c3cccs3)cc(-c3cccs3)c2C#N)CC1	5	-4	4	67*	20	-1
Cc1c(/C(O)=C2/C(=O)C(=O)N(CCCN3CCOCC3)C2c2ccncc2)cnn1-c1ccccc1 (stereo unspecified)	/	0	-1	-11	4	-4
Nc1c(C(=O)NCCN2CCOCC2)c2nc3ccccc3nc2n1CCc1ccccc1	-41	24*	6	-97	-12	7.9*
CS(=O)(=O)N1CCC(C(=O)c2cccc(Cl)c2)CC1	-4	-2	0	-10	-5	0
N#Cc1c(N)n(CCOC(=O)c2cccc(Br)c2)c2nc3ccccc3nc12	/	31*	5	-90	6	2
Cc1c(=O)n(OCc2c(F)cccc2F)c2ccccc2[n+]1[O-]	/	1	0	8	-1	-3
Fc1ccc(CNc2ncnc3c2cnn3-c2ccccc2)cc1	12	0	1	-30	17	-1
CCN(CC)c1ccc2c(c1)OC(N)=C(C#N)C2c1cccnc1 (stereo unspecified)	32	-3	-1	-42	77*	-2
Cc1cccc(NC(=O)C2CCCN(c3nc(C)cc(C)n3)C2)c1 (stereo unspecified)	-2	0	13*	-10	-6	0
CCN(CCNC(=O)c1cc(C)nn1-c1ccccc1)c1ccccc1	16	-3	1	-13	-1	-1
Cc1cc(Nc2cccc(F)c2)nc(-c2ccccc2O)n1	37	-2	0	3	31*	1
OCc1cn(-c2ccccc2)nc1-c1ccc(-c2nn(-c3ccccc3)cc2CO)cc1	7	1	0	/	9	/
CCOC(=O)c1ccc2nc(NC(=O)c3cccs3)sc2c1	3	-2	0	/	-6	/
CC(NC(=O)Nc1nnc(C(F)(F)F)s1)(C(F)(F)F)C(F)(F)F	/	3	0	80*	54*	-8
O=C(NC1CCCC1)C1C2C=CC3(CN(Cc4cccs4)C(=O)C13)O2 (stereo unspecified)	-5	1	2	4	0	0
Cc1ccccc1S(=O)(=O)Cc1ccc(C(=O)N2CCN(c3cccc(C)c3C)CC2)o1	16	2	32*	29	22	-2
O=S1(=O)C=C(Sc2nc3ccccc3s2)c2ccccc21	98*	-4	0	114*	106*	-2
COc1ccc(NC(=O)c2cc(-c3cccs3)on2)cc1OC	-4	-2	0	56*	-5	0
[O-][n+]1onc2c1CCc1c-2nn(-c2ccccc2Cl)[n+]1[O-]	60*	-5	0	29	34*	-2
CCOC(=O)c1c(C)[nH]c(C(C)=O)c1C	-11	-1	0	-26	5	-1
O=C(O)C1CCCCC1C(=O)N1CC=C(c2ccccc2)CC1 (stereo unspecified)	3	6	22*	12	3	-1
